Reference: ChEMBL document CHEMBL4406881, “Design, synthesis and biological evaluation of benzoylacrylic acid shikonin ester derivatives as irreversible dual inhibitors of tubulin and EGFR” (Bioorg Med Chem, 2019)
Activity calls are given as the source filed them. The calls are words filed in the database; no cut-off is given here.

Columns and labels:
A549 [1] = assay: Induction of apoptosis in human A549 cells assessed as necrotic cells after at 8 uM 36 hrs by Annexin-V/PI staining based flow cytometry analysis (reference value: 2.98%); format: functional
Outline: (§1)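 A549 cells seeded overnight at 37 °C, 5% CO2, then exposed to 0, 2, 4, 8 or 12 µM for 24 h (dose series) or 8 µM for 0, 12, 24, 36 h (time series). Harvested, PBS-washed, stained with Annexin V-FITC and PI in binding buffer 15 min at room temperature in the dark, analysed by flow cytometry; three independent experiments.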

A549 [2] = assay: Induction of apoptosis in human A549 cells assessed as low mitochondrial membrane potential at 4 uM after 12 hrs by JC-1 staining-based flow cytometric analysis (reference value: 6.3%); format: functional
A549 [3] = assay: Induction of apoptosis in human A549 cells incubated for 24 hrs by Annexin-V/PI staining based flow cytometry analysis; format: functional, cell-based; outline: as §1
[4] = target: T1, Epidermal growth factor receptor (Homo sapiens, UniProt P00533); assay: Inhibition of EGFR signalling in human A549 cells assessed as reduction in ERK phosphorylation after 24 hrs by Western blot analysis; format: cell-based
T1 sequence (P00533 whole entry): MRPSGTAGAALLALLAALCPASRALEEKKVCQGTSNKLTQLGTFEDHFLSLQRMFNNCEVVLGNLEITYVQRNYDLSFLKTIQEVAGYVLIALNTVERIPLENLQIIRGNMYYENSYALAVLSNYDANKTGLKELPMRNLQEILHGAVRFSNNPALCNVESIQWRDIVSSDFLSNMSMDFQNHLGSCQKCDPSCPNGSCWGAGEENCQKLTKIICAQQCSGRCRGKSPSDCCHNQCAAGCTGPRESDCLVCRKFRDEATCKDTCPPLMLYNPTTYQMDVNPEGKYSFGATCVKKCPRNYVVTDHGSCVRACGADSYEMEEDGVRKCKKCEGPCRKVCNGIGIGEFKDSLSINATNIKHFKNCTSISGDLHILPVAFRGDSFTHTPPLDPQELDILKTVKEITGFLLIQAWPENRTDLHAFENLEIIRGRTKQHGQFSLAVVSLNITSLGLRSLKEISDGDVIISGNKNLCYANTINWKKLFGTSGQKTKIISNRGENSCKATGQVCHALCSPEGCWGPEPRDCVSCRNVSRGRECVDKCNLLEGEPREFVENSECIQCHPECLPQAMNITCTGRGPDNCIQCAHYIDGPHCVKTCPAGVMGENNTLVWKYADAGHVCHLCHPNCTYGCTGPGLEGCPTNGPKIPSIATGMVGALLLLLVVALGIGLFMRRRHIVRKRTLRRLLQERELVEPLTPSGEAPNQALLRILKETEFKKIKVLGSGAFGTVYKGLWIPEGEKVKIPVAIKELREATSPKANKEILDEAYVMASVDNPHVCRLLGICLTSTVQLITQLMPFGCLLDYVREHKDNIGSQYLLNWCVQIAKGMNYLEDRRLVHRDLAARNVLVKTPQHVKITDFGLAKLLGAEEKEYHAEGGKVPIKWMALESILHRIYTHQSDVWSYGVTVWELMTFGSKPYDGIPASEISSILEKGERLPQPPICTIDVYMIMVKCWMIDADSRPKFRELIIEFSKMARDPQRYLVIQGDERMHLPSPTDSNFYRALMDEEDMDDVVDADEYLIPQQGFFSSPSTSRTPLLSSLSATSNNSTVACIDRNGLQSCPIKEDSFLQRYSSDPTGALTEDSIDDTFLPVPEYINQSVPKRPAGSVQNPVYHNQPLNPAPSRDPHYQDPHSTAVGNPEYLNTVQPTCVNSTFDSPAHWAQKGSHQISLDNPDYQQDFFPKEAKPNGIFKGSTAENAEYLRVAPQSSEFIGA
Outline: (§2)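 A549 cells in 6-well plates were lysed in RIPA buffer with protease inhibitors on ice for 30 min and cleared at 4 °C. Protein was quantified by BCA, run on SDS-PAGE and transferred to PVDF. Membranes were blocked with milk, probed with primary antibody (1:1000) overnight at 4 °C, then secondary antibody (1:3000-1:5000) 1 h at RT. Detection by ECL; band densitometry normalised to GAPDH (β-actin also used). Three independent experiments.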

A549 [5] = assay: Induction early apoptosis in human A549 cells assessed as increase in ROS generation after by flow cytometric analysis; format: functional, cell-based
Outline: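 Intracellular ROS measured in A549 cells seeded to about 75% confluence. After treatment, cells were stained with ROS detection solution at 37 °C for 20 min, washed three times in serum-free medium, and analysed by flow cytometry.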

A549 [6] = assay: Cell cycle arrest in human A549 cells assessed as accumulation at G1 phase at 4 uM after 24 hrs by RNAse A/ PI staining based flow cytometric analysis (reference value: 73.30%); format: functional
Outline: (§3)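 A549 cells at 5.0×10^4 per well were grown 12 h at 37 °C. Treatment was 0, 2, 4 or 8 µM for 24 h, or 8 µM for 0, 12, 24 or 36 h. Cells were fixed in 70% ethanol at −20 °C for at least 12 h, then stained in PBS with 0.1 mg/mL RNase A and 5 µg/mL PI. At least 10,000 events per sample were collected by flow cytometry to give G0/G1, S and G2/M percentages.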

A549 [7] = assay: Induction of apoptosis in human A549 cells assessed as viable cells at 8 uM after 12 hrs by Annexin-V/PI staining based flow cytometry analysis (reference value: 88.4%); format: functional; details: A549, 12 h, read-out: Activity; outline: as §1
Tubulin (Homo sapiens) = Tubulin (Homo sapiens) (UniProt P68371+Q9H4B7+P0DPH7+P68366+Q13509+Q71U36+P04350+Q3ZCM7+P07437+P68363+Q9BQE3+Q6PEY2+Q13885+Q9BVA1+Q9BUF5); assay: Induction of tubulin depolymerization in human A549 cells at 4 to 8 uM after 24 hrs by DAPI staining based fluorescence microscopic analysis; format: cell-based
Outline: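 Cells were fixed in 4% paraformaldehyde, permeabilised with 1% Triton, and blocked with 5% BSA. Staining used anti-tubulin (1:200) overnight, then Cy3 anti-mouse IgG (1:1500) 1 h, then DAPI 1 µg/mL. Imaging by confocal microscopy.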

A549 [8] = assay: Cell cycle arrest in human A549 cells assessed as accumulation at G1 phase at 8 uM after 24 hrs by RNAse A/ PI staining based flow cytometric analysis (reference value: 67.69%); format: functional; outline: as §3
A549 [9] = assay: Induction of apoptosis in human A549 cells assessed as early apoptotic cells at 12 uM after 24 hrs by Annexin-V/PI staining based flow cytometry analysis (reference value: 1.15%); format: functional
A549 [10] = assay: Antimigratory activity against human A549 cells measured up to 48 hrs by phase contrast microscopic based wound healing assay; format: functional, cell-based
Outline: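 A549 monolayer seeded at 2×10^5 cells per cm² overnight, incubated 24 h, then scratched with a micropipette tip. The same cell-free area was imaged by phase-contrast microscopy at 0, 24 and 48 h. Wound area was outlined by image analysis to quantify the reduction in cell-free space; n = 3.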

A549 [11] = assay: Induction of apoptosis in human A549 cells assessed as necrotic cells after at 12 uM 24 hrs by Annexin-V/PI staining based flow cytometry analysis (reference value: 1.81%); format: functional; outline: as §1
A549 [12] = assay: Induction of apoptosis in human A549 cells assessed as caspase-3 cleavage expression at 2 to 8 uM after 24 hrs by Western blot analysis; format: functional, cell-based
Outline: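 Western blot of A549 cells treated for 24 h. Lysates in RIPA buffer were run on SDS-PAGE and transferred to PVDF. Primary antibody at 1:1000 overnight at 4 °C, secondary antibody at 1:3000-1:5000 for 1 h, ECL detection. Densitometry was normalised to GAPDH; mean ± S.E.M. from three independent experiments.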

A549 [13] = assay: Induction of apoptosis in human A549 cells assessed as viable cells at 8 uM after 24 hrs by Annexin-V/PI staining based flow cytometry analysis (reference value: 88.4%); format: functional; details: A549, 24 h, read-out: Activity; outline: as §1
A549 [14] = assay: Induction of apoptosis in human A549 cells assessed as late apoptotic cells at 8 uM after 12 hrs by Annexin-V/PI staining based flow cytometry analysis (reference value: 6.55%); format: functional; outline: as §1
[15] = target: T1, Epidermal growth factor receptor; assay: Inhibition of EGFR signalling in human A549 cells assessed as reduction in AKT phosphorylation after 24 hrs by Western blot analysis; format: cell-based; outline: as §2
A549 [16] = assay: Inhibition of Wnt/beta-catenin signaling pathway in human A549 cells assessed as reduction in beta-catenin expression in cytoplasm by Western blot analysis; format: cell-based; outline: as §2
A549 [17] = assay: Induction of apoptosis in human A549 cells assessed as late apoptotic cells at 4 uM after 24 hrs by Annexin-V/PI staining based flow cytometry analysis (reference value: 5.69%); format: functional
A549 [18] = assay: Cell cycle arrest in human A549 cells assessed as accumulation at G2/M phase at 2 uM after 24 hrs by RNAse A/ PI staining based flow cytometric analysis (reference value: 9.47%); format: functional; outline: as §3
NCI-H1975 = assay: Antiproliferative activity against human NCI-H1975 cells assessed as reduction in cell viability after 24 hrs by MTT assay; format: functional, cell-based; details: NCI-H1975, 24 h
Outline: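 MTT colorimetric assay. Cells in log phase in medium with 10% FBS were seeded at 10⁴ cells/well and left overnight at 37 °C, 5% CO₂ to reattach. Compounds were added at 0.1, 1, 10 and 100 μM in 10% FBS for 24 h. IC50 reported as mean ± SD of three independent experiments.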

A549 [19] = assay: Induction of apoptosis in human A549 cells assessed as viable cells at 8 uM after 36 hrs by Annexin-V/PI staining based flow cytometry analysis (reference value: 88.4%); format: functional; details: A549, 36 h, read-out: Activity; outline: as §1
A549 [20] = assay: Induction of apoptosis in human A549 cells assessed as reduction in Bcl-2 expression at 2 to 8 uM after 24 hrs by Western blot analysis; format: functional, cell-based; outline: as §2

With `CC(C)=CC[C@@H](OC(=O)/C=C\C(=O)c1ccc(F)cc1)C1=CC(=O)c2c(O)ccc(O)c2C1=O` as the compound, how does the Activity (A549 [1]) read?
Its Activity is 3%.

What about the Activity (A549 [2]) of the same compound?
Its Activity is 27.9%.

What about the Activity (A549 [3]) of the same compound?
The Activity was “Dose-dependent effect”.

What about the inhibition [4] of the same compound?
The inhibition was “Dose-dependent effect”.

What about the Activity (A549 [5]) of the same compound?
Its Activity is “Dose-dependent effect”.

What about the Activity (A549 [6]) of the same compound?
The Activity was 59.17%.

What about the viability at 8 µM (A549 [7]) of the same compound?
The viability at 8 µM was 79%.

And the Activity (Tubulin (Homo sapiens))?
Its Activity is “Active”.

And the Activity (A549 [8])?
The Activity was 42.59%.

And the Activity (A549 [9])?
Its Activity is 42.6%.

And the inhibition (A549 [10])?
The inhibition was “Dose-dependent effect”.

And the Activity (A549 [11])?
Its Activity is 4.16%.

And the Activity (A549 [12])?
Its Activity is “Active”.

What about the viability at 8 µM (A549 [13]) of the same compound?
The viability at 8 µM was 37.1%.

What about the Activity (A549 [14]) of the same compound?
Its Activity is 10%.

What about the inhibition [15] of the same compound?
The inhibition was “Dose-dependent effect”.

And the inhibition (A549 [16])?
The inhibition was “Dose-dependent effect”.

What about the Activity (A549 [17]) of the same compound?
Its Activity is 10.6%.

What about the Activity (A549 [18]) of the same compound?
Its Activity is 15.4%.

What about the IC50 (NCI-H1975) of the same compound?
Its IC50 is 9.43 µM.

And the viability at 8 µM (A549 [19])?
Its viability at 8 µM is 12.2%.

And the Activity (A549 [20])?
Its Activity is “Active”.
